ChEMBL document CHEMBL1156750 (Bioorg Med Chem Lett, 2009)
pKi: −log10 of the molar value. Activity calls are given as the source filed them. The calls are words filed in the database; no cut-off is given here.

Key:
[1] = target: Muscarinic acetylcholine receptor (Rattus norvegicus) (UniProt P08482+P08483+P08485+P08911+P10980); test: Inhibition of rat muscarinic receptor at 10 uM
Rattus norvegicus [2] = species: Rattus norvegicus; test: Inhibition of rat Opiate receptor at 10 uM
Rattus norvegicus [3] = species: Rattus norvegicus; test: Inhibition of rat 5-HT receptor at 10 uM
[4] = target: 5-hydroxytryptamine receptor 1A (Homo sapiens) (UniProt P08908); test: Inhibition of human 5-HT1A receptor at 10 uM
[5] = target: 5-hydroxytryptamine receptor 2B (Homo sapiens) (UniProt P41595); test: Inhibition of human 5-HT2B receptor at 10 uM
Homo sapiens = species: Homo sapiens; test: Inhibition of human sst receptor at 10 uM
[6] = target: Glucocorticoid receptor (Homo sapiens) (UniProt P04150); test: Inhibition of human GR at 10 uM
[7] = target: Estrogen receptor (Homo sapiens) (UniProt P03372); test: Inhibition of human ERalpha at 10 uM
[8] = target: Progesterone receptor (Homo sapiens) (UniProt P06401); test: Inhibition of human PR at 10 uM
Rattus norvegicus [9] = species: Rattus norvegicus; test: Inhibition of rat sodium channel site2 at 10 uM
Rattus norvegicus [10] = species: Rattus norvegicus; test: Inhibition of rat chloride channel at 10 uM
[11] = target: Sodium-dependent noradrenaline transporter (Homo sapiens) (UniProt P23975); test: Inhibition of human NE transporter at 10 uM
[12] = target: Sodium-dependent dopamine transporter (Rattus norvegicus) (UniProt P23977); test: Inhibition of rat DA transporter at 10 uM
Rattus norvegicus [13] = species: Rattus norvegicus; test: Inhibition of rat choline transporter at 10 uM
Rattus norvegicus [14] = species: Rattus norvegicus; test: Inhibition of rat GABA transporter at 10 uM
Trypsin = Trypsin (Homo sapiens, UniProt P07477+P07478+P35030); test: Inhibition of human trypsin; format: protein assay
[15] = Inhibition of human Tryptase
Plasma [16] = test: Anticoagulant activity in Sprague-Dawley rat plasma assessed as concentration required to double the prothrombin based clotting at 30 mg/kg, id; format: functional; details: route intraduodenal
Rattus norvegicus [17] = test: Anticoagulant activity against Sprague-Dawley rat arterial thrombosis model induced by topical application of Fecl2; format: functional; details: Rattus norvegicus, Sprague-Dawley, oral
How it was run: (§1)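 Rat carotid artery thrombosis: vehicle (PEG-400) or compound given by 1 mL/kg gavage at 0 min (5, 10, 15, 30 mg/kg; n = 5, 6, 6, 4; vehicle n = 8), with aspirin 10 mg/kg iv 15 min before FeCl2. Rats anesthetized at 30 min. 50% FeCl2 applied topically at 60 min for 10 min. Thrombus weight taken 1 h later. ANOVA with Dunnett's test.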

Rattus norvegicus [18] = test: Anticoagulant activity in Fecl2-induced po dosed Sprague-Dawley rat vena cava thrombosis model assessed as inhibition of thrombus weight; format: functional
How it was run: (§2)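 Rat vena cava thrombosis: vehicle (PEG-400) or compound at 5, 10, 15, 30 mg/kg (n = 5 per group) given by 1 mL/kg gavage at 0 min. Rats anesthetized at 30 min. 15% FeCl2 applied topically to the vena cava at 60 min for 2 min. Thrombus weight determined 1 h after FeCl2.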

Rattus norvegicus [19] = test: Anticoagulant activity in Fecl2-induced Sprague-Dawley rat vena cava thrombosis model assessed as inhibition of thrombus weight at 15 mg/kg, po; format: functional; how it was run: as §2
Rattus norvegicus [20] = test: Anticoagulant activity against […] Sprague-Dawley rat carotid artery thrombosis assessed as decreasing thrombosis weight at 10 mg/kg, po; format: functional; design: scale not given: the % may be the effect or the level left; how it was run: as §1
[21] = target: Beta-2 adrenergic receptor (Homo sapiens) (UniProt P07550); test: Inhibition of human beta-2 adrenergic receptor at 10 uM
[22] = target: Beta-1 adrenergic receptor (Homo sapiens) (UniProt P08588); test: Inhibition of human beta-1 adrenergic receptor at 10 uM
[23] = target: Adrenergic receptor alpha-2 (Rattus norvegicus) (UniProt P22086+P19328+P22909); test: Inhibition of rat alpha-2 adrenergic receptor at 10 uM
[24] = target: Adrenergic receptor alpha-1 (Rattus norvegicus) (UniProt P15823+P23944+P43140); test: Inhibition of rat alpha-1 adrenergic receptor at 10 uM
[25] = target: Adenosine receptor A1 (Homo sapiens) (UniProt P30542); test: Inhibition of human A1 receptor at 10 uM
[26] = Inhibition of sodium channel
Plasma [27] = test: Anticoagulant activity in human plasma assessed as concentration required to double the prothrombin based clotting time after 30 seconds; format: functional
How it was run: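 Human plasma prothrombin-based clotting time; value is the inhibitor concentration that doubles the clotting time, averaged from two independent determinations.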

[28] = target: Cholecystokinin receptor type A (Homo sapiens) (UniProt P32238); test: Inhibition of human CCKA receptor at 10 uM
[29] = target: D(1A) dopamine receptor (Homo sapiens) (UniProt P21728); test: Inhibition of human dopamine D1 receptor at 10 uM
[30] = target: D(2) dopamine receptor (Homo sapiens) (UniProt P14416); test: Inhibition of human dopamine D2S receptor at 10 uM
Rattus norvegicus [31] = species: Rattus norvegicus; test: Inhibition of rat AMPA receptor at 10 uM
Rattus norvegicus [32] = species: Rattus norvegicus; test: Inhibition of rat Kainate receptor at 10 uM
[33] = target: Glutamate NMDA receptor (Rattus norvegicus) (UniProt P35439+Q00959+Q00960+Q00961+Q62645+Q8VHN2+Q9R1M7); test: Inhibition of rat NMDA receptor at 10 uM; format: protein-complex assay
[34] = target: Histamine H1 receptor (Cavia porcellus) (UniProt P31389); test: Inhibition of guinea pig H1 receptor
[35] = target: Histamine H2 receptor (Cavia porcellus) (UniProt P47747); test: Inhibition of guinea pig H2 receptor at 10 uM
Rattus norvegicus [36] = test: Anticoagulant activity against Sprague-Dawley rat carotid artery thrombosis induced by FeCl2 in aspirin-treated rats assessed as decreasing thrombosis weight at 15 mg/kg, po; design: scale not given: the % may be the effect or the level left
Rattus norvegicus [37] = test: Anticoagulant activity against Sprague-Dawley rat carotid artery thrombosis induced by FeCl2 in aspirin-treated rats assessed as decreasing thrombosis weight at 30 mg/kg, po; design: scale not given: the % may be the effect or the level left

Chain of Beta-2 adrenergic receptor (Homo sapiens) (P07550 whole entry, looked up): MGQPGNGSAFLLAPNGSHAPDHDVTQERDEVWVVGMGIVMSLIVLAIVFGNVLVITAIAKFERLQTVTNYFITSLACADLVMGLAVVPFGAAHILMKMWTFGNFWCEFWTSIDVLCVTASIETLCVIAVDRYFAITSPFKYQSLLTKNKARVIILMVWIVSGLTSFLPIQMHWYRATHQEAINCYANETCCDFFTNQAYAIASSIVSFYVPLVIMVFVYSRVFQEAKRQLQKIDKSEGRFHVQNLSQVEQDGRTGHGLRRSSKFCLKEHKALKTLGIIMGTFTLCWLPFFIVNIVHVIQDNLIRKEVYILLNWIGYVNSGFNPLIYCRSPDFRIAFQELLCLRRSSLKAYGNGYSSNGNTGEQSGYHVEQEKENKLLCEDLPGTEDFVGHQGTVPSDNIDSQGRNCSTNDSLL
Chain of 5-hydroxytryptamine receptor 1A (Homo sapiens) (P08908 whole entry): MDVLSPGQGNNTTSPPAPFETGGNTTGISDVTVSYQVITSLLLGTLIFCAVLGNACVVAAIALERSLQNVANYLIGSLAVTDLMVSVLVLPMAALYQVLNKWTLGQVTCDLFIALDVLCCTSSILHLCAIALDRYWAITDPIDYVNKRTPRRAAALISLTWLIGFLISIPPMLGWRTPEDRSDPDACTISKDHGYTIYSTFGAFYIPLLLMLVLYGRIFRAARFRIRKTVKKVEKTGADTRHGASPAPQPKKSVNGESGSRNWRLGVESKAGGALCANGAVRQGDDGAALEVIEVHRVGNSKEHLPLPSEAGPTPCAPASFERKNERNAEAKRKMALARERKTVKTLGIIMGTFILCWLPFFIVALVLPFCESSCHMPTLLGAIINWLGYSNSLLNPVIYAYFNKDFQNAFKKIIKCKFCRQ
Chain of Estrogen receptor (Homo sapiens) (P03372 whole entry): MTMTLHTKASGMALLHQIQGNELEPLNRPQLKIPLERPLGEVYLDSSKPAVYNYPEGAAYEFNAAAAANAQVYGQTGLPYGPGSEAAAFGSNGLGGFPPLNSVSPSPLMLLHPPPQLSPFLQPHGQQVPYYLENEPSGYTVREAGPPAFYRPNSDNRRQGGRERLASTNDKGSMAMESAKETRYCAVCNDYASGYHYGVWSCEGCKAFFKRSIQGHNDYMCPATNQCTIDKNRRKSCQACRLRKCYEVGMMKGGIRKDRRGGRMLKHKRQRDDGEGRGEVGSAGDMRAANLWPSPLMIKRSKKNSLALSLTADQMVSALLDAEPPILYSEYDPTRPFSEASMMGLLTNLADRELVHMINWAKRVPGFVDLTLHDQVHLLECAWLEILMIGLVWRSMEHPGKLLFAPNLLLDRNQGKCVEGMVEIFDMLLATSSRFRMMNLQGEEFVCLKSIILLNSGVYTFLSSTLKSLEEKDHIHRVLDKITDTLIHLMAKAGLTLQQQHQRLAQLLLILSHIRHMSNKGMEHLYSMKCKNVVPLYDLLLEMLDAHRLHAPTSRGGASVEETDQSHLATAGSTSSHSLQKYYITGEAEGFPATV
Chain of Beta-1 adrenergic receptor (Homo sapiens) (P08588 whole entry, looked up): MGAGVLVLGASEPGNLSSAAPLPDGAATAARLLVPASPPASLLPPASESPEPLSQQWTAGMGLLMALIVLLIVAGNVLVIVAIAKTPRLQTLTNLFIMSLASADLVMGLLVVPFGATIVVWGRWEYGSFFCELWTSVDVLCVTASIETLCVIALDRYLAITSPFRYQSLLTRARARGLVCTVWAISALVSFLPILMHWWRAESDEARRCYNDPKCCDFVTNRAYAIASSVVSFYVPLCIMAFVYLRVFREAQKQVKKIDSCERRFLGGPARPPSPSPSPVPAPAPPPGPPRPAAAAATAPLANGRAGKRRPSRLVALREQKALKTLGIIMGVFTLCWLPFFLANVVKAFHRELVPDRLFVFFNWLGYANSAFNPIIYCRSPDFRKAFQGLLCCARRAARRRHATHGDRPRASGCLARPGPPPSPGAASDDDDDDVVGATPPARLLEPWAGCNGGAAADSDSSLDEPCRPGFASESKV
Chain of Sodium-dependent dopamine transporter (Rattus norvegicus) (P23977 whole entry): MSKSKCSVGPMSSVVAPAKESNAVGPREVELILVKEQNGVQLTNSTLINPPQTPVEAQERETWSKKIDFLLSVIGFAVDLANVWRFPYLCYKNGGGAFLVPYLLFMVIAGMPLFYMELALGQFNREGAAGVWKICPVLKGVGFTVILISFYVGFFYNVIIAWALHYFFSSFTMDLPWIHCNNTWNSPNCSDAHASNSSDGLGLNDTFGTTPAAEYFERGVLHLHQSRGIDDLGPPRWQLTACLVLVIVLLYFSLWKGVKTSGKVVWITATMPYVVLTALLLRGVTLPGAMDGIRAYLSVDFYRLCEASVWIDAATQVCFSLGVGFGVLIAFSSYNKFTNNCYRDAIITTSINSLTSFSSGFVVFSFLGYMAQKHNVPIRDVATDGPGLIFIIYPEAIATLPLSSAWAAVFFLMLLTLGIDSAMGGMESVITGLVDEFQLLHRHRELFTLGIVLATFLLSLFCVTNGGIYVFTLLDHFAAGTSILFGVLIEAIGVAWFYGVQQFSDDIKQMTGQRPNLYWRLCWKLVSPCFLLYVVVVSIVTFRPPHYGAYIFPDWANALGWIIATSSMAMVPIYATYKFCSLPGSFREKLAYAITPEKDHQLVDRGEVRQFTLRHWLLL
Chain of D(1A) dopamine receptor (Homo sapiens) (P21728 whole entry): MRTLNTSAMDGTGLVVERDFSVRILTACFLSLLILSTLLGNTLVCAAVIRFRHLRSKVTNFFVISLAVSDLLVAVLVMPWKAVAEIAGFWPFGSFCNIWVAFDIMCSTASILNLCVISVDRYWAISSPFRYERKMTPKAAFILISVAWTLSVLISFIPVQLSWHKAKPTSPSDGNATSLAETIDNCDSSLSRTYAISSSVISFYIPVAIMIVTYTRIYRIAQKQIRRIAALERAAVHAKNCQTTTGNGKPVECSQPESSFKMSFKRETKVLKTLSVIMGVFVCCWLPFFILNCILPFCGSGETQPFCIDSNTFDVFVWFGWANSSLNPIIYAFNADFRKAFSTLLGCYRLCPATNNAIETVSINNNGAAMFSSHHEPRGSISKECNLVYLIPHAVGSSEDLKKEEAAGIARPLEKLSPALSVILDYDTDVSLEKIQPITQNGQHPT
Chain of 5-hydroxytryptamine receptor 2B (Homo sapiens) (P41595 whole entry): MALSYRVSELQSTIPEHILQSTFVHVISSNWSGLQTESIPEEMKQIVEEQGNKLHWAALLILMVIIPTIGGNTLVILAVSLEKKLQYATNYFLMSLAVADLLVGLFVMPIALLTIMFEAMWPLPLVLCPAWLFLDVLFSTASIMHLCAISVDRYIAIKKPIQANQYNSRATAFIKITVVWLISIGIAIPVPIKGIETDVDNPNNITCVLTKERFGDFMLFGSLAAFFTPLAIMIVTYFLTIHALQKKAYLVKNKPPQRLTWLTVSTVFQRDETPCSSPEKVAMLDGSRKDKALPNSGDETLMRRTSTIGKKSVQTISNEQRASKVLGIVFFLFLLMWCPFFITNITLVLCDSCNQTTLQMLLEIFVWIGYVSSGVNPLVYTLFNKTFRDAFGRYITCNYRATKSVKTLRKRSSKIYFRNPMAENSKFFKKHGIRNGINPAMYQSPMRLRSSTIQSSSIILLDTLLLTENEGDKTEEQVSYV
Chain of Cholecystokinin receptor type A (Homo sapiens) (P32238 whole entry): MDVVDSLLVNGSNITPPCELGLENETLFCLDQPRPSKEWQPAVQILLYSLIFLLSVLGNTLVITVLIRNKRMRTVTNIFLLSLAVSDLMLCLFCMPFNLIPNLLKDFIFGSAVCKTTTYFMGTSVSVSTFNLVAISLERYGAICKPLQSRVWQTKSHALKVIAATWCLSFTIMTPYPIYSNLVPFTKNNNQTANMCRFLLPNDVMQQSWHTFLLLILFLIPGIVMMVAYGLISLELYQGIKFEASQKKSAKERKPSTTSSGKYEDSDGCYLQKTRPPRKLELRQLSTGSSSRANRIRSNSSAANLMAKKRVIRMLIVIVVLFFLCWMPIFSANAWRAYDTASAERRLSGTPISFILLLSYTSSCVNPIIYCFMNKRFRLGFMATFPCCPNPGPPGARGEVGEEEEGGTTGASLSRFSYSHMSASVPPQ
Chain of Progesterone receptor (Homo sapiens) (P06401 whole entry): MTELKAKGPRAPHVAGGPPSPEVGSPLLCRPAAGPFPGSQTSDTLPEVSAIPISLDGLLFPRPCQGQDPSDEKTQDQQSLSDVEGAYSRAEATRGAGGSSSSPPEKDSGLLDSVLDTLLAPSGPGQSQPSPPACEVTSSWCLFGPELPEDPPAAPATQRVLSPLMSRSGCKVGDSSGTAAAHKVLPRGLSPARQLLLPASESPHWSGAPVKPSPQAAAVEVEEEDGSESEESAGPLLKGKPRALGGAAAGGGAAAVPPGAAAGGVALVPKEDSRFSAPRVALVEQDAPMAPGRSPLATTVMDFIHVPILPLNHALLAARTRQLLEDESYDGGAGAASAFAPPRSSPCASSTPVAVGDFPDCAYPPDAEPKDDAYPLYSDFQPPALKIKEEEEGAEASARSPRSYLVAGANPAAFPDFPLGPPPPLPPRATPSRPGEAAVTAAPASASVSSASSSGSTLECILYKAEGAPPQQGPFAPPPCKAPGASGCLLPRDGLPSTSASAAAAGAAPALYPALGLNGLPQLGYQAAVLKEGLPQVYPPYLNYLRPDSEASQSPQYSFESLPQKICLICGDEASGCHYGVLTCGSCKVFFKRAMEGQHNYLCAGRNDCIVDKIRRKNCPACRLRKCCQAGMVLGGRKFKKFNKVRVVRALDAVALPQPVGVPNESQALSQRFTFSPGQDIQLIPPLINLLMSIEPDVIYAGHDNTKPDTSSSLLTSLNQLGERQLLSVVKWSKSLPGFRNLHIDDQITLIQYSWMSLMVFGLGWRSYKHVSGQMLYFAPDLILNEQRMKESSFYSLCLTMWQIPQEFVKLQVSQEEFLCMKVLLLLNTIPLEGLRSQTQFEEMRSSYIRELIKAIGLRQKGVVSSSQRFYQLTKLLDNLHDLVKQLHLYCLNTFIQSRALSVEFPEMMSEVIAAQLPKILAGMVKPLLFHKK

For `Cc1cc2cc(N/C(=N\C(=O)c3ccc(C(=O)N(C)C)nc3)N[C@H]3CCCCN(CC(=O)N4CCCC4)C3=O)ccc2o1`, the Activity [1] was “inactive”, the Activity (Rattus norvegicus [2]) was “inactive” and the Activity (Rattus norvegicus [3]) was “inactive”. The Activity [4] was “inactive”, the Activity [5] was “inactive” and the Activity (Homo sapiens) was “inactive”. For the same molecule, the Activity [6] was “inactive”, the Activity [7] was “inactive” and the Activity [8] was “inactive”. The Activity (Rattus norvegicus [9]) was “inactive”, the Activity (Rattus norvegicus [10]) was “inactive” and the Activity [11] was “inactive”. The Activity [12] was “inactive”, the Activity (Rattus norvegicus [13]) was “inactive” and the Activity (Rattus norvegicus [14]) was “inactive”. For the same molecule, the Ki (Trypsin) was greater than 10 µM, the pKi [15] was less than 4.52 and the Activity (Plasma [16]) was 3.6 µM. For the same molecule, the ED50 (Rattus norvegicus [17]) was 10 mg/kg, the ED50 (Rattus norvegicus [18]) was 2 mg/kg and the inhibition in vivo at 15 mg/kg (Rattus norvegicus [19]) was 90%. For the same molecule, the Activity (Rattus norvegicus [20]) was 36%, the Activity [21] was “inactive” and the Activity [22] was “inactive”. The Activity [23] was “inactive”, the Activity [24] was “inactive” and the Activity [25] was “inactive”. The Activity [26] was “inactive”, the Activity (Plasma [27]) was 2.5 µM and the Activity [28] was “inactive”. For the same molecule, the Activity [29] was “inactive”, the Activity [30] was “inactive” and the Activity (Rattus norvegicus [31]) was “inactive”. The Activity (Rattus norvegicus [32]) was “inactive”, the Activity [33] was “inactive” and the Activity [34] was “inactive”. For the same molecule, the Activity [35] was “inactive”, the Activity (Rattus norvegicus [36]) was 31% and the Activity (Rattus norvegicus [37]) was 54%.
